Calls of active or inactive are those of the source. The rule behind the calls is not given here.
Key:
[1] = target: T1, Matrix metalloproteinase-9 (Homo sapiens, UniProt P14780); assay: Inhibition of human recombinant MMP9 catalytic domain incubated for 20 mins by fluorimetric assay
Procedure, shortened: (§1)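 Diluted recombinant MMP enzyme pre-incubated 20 min at room temperature with varied inhibitor concentrations in 50 mM Tris–HCl, 150 mM NaCl, 5 mM CaCl2, 0.05% Brij-35, pH 7.5; total assay volume 100 µl.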

MDA-MB-231 [2] = assay: Inhibition of MMP2 protein expression in human MDA-MB-231 cells at 50 uM incubated for 24 hrs by Western blot; type: functional, cell-based
Procedure, shortened: (§2)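 MDA-MB-231 cells co-incubated with 20 ng/ml TPA and test compound at 50 µM for 24 h, then lysed. Lysates centrifuged 10000g, 10 min, 4 °C, run on 10% SDS–PAGE, transferred to PVDF, blocked overnight at 4 °C in TBST with 5% skim milk. Probed with anti-MMP-2 and anti-MMP-9 antibodies; GAPDH as loading control.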

Stromelysin-1 [3] = target: T2, Stromelysin-1 (Homo sapiens, UniProt P08254); assay: Inhibition of human recombinant MMP3 catalytic domain at 10 uM incubated for 20 mins by fluorimetric assay; procedure, shortened: as §1
[4] = target: T1, Matrix metalloproteinase-9; assay: Inhibition of human recombinant MMP9 catalytic domain at 10 uM incubated for 20 mins by fluorimetric assay; procedure, shortened: as §1
Interstitial collagenase = target: T3, Interstitial collagenase (Homo sapiens, UniProt P03956); assay: Inhibition of human recombinant MMP1 catalytic domain incubated for 20 mins by fluorimetric assay; procedure, shortened: as §1
T3 sequence (P03956 whole entry): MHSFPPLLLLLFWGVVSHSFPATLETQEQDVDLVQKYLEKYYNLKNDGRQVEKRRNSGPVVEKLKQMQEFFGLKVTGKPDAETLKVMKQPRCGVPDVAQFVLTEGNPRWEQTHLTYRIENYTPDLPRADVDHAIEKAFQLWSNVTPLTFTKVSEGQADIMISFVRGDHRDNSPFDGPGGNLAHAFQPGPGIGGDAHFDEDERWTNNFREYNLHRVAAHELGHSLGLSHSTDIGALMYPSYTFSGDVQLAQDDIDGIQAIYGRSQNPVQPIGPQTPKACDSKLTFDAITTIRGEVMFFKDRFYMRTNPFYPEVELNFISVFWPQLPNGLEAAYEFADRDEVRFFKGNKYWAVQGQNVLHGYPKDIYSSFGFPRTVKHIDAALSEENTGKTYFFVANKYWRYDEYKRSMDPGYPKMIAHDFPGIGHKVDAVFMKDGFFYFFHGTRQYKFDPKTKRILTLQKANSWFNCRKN

Collagenase 3 [5] = target: T4, Collagenase 3 (Homo sapiens, UniProt P45452); assay: Inhibition of human recombinant MMP13 catalytic domain at 10 uM incubated for 20 mins by fluorimetric assay; procedure, shortened: as §1
MDA-MB-231 [6] = assay: Inhibition of cell migration of human MDA-MB-231 cells at 10 uM incubated for 48 hrs by wound healing assay; type: functional, cell-based
Procedure, shortened: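 MDA-MB-231 monolayer grown overnight to confluence and scratched with a pipette tip. Debris washed off with L15 medium, then cells kept in serum-free L15 with compound (1 and 10 µM) for 48 h. Migration into the wound photographed by phase-contrast microscopy at 0, 24 and 48 h.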

[7] = target: T5, Macrophage metalloelastase (Homo sapiens, UniProt P39900); assay: Inhibition of human recombinant MMP12 catalytic domain incubated for 20 mins by fluorimetric assay; procedure, shortened: as §1
MDA-MB-231 [8] = assay: Effect on cell proliferation of human MDA-MB-231 cells at 50 uM incubated for 24 hrs; type: functional, cell-based
[9] = target: T6, 72 kDa type IV collagenase (Homo sapiens, UniProt P08253); assay: Inhibition of human recombinant MMP2 catalytic domain at 10 uM incubated for 20 mins by fluorimetric assay; procedure, shortened: as §1
Target sequence in this assay (P08253 110-660 limits assumed): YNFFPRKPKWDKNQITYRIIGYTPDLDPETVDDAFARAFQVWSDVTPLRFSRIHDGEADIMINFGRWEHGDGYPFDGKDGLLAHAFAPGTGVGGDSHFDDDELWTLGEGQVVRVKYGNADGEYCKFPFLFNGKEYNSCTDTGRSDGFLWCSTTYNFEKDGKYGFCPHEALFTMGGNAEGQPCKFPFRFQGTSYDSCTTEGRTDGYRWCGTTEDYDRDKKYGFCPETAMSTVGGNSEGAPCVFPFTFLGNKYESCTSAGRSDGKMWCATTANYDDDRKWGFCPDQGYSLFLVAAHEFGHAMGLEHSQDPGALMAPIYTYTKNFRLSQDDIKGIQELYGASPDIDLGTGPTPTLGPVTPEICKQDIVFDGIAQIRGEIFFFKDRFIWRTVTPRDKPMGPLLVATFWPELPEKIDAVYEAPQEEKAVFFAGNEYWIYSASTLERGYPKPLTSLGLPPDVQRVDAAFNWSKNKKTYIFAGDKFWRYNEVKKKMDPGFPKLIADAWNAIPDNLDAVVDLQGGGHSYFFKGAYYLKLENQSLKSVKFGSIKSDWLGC

[10] = target: T5, Macrophage metalloelastase; assay: Inhibition of human recombinant MMP12 catalytic domain at 10 uM incubated for 20 mins by fluorimetric assay; procedure, shortened: as §1
[11] = target: T7, Interstitial collagenase (Homo sapiens) (UniProt P03956); assay: Inhibition of human recombinant MMP1 catalytic domain at 10 uM incubated for 20 mins by fluorimetric assay; procedure, shortened: as §1
T7 sequence (whole entry): T3 sequence (P03956 whole entry)

MDA-MB-231 [12] = assay: Inhibition of pro-MMP9 protein expression in human MDA-MB-231 cells at 50 uM incubated for 24 hrs by Western blot; type: functional, cell-based; procedure, shortened: as §2
MDA-MB-231 [13] = assay: Inhibition of active MMP9 protein expression in human MDA-MB-231 cells at 50 uM incubated for 24 hrs by Western blot; type: functional, cell-based; procedure, shortened: as §2
[14] = target: T6, 72 kDa type IV collagenase; assay: Inhibition of human recombinant MMP2 catalytic domain incubated for 20 mins by fluorimetric assay; procedure, shortened: as §1
Target sequence in this assay (P08253 whole entry, the tested form may be a part): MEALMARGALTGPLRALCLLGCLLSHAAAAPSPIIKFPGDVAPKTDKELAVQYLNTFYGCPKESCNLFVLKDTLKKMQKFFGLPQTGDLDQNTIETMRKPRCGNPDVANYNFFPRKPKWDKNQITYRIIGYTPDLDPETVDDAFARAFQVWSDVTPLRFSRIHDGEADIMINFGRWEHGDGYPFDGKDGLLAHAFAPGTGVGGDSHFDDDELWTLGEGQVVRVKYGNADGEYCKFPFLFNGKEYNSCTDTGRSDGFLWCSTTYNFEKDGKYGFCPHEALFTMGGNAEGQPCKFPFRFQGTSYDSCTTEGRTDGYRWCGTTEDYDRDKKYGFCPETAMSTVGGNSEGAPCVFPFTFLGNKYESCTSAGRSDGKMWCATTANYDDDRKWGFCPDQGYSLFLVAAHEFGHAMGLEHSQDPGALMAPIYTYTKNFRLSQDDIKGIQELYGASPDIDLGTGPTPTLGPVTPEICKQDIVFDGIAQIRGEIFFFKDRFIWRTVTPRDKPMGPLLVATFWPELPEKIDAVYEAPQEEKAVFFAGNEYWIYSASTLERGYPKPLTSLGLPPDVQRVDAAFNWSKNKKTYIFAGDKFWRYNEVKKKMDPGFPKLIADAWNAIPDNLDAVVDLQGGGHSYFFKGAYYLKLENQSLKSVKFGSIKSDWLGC

Stromelysin-1 [15] = target: T2, Stromelysin-1; assay: Inhibition of human recombinant MMP3 catalytic domain incubated for 20 mins by fluorimetric assay; procedure, shortened: as §1
Collagenase 3 [16] = target: T4, Collagenase 3; assay: Inhibition of human recombinant MMP13 catalytic domain incubated for 20 mins by fluorimetric assay; procedure, shortened: as §1

T2 sequence (P08254 whole entry, the tested form may be a part): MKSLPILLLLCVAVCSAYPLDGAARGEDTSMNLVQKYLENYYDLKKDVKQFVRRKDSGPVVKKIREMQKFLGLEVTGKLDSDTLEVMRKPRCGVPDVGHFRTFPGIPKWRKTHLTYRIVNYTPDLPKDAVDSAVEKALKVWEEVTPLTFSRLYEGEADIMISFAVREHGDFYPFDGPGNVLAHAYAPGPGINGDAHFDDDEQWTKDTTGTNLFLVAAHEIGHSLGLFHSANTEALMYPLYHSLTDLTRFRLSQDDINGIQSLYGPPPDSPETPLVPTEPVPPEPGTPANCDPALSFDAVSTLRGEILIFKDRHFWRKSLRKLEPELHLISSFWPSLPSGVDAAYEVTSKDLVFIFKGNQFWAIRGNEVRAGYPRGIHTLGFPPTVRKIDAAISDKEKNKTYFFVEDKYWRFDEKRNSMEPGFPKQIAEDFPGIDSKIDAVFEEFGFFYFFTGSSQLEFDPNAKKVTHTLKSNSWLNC
T5 sequence (P39900 whole entry, the tested form may be a part): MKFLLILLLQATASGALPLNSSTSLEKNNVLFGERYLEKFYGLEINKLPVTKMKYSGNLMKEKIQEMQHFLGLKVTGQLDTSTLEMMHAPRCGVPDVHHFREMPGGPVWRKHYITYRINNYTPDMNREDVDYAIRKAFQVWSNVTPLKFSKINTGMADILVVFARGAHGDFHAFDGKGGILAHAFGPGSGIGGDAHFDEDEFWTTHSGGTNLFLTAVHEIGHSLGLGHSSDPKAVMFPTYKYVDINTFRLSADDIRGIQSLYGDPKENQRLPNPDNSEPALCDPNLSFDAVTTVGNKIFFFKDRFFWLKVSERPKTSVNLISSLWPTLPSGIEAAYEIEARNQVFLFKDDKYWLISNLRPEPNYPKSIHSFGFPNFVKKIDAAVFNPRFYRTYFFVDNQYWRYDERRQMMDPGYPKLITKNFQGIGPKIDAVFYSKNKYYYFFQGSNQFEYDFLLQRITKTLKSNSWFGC
T1 sequence (P14780 whole entry, the tested form may be a part): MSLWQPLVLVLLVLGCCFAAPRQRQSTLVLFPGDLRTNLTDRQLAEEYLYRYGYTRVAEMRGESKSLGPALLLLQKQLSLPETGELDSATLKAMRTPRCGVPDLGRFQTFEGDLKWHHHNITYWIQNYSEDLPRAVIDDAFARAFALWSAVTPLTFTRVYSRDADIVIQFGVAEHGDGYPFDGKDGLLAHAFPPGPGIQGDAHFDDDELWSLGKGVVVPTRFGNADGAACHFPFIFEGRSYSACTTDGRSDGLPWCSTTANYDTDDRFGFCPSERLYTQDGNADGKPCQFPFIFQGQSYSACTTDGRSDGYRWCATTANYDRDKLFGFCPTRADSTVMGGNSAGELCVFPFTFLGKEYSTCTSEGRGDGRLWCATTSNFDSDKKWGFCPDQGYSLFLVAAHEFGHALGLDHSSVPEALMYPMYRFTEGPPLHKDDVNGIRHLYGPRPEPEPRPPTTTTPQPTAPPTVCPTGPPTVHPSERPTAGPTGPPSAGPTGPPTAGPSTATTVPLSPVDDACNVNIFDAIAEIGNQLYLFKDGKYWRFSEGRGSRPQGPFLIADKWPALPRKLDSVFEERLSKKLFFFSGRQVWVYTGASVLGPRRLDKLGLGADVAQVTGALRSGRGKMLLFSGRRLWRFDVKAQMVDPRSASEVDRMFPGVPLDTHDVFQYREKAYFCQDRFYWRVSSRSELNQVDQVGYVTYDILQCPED

| SMILES | IC50 [1] | inhibition (MDA-MB-231 [2]) | inhibition (Stromelysin-1 [3]) | inhibition [4] | IC50 (Interstitial collagenase) | inhibition (Collagenase 3 [5]) | inhibition (MDA-MB-231 [6]) | IC50 [7] | inhibition (MDA-MB-231 [8]) | inhibition [9] | inhibition [10] | inhibition [11] | inhibition (MDA-MB-231 [12]) | inhibition (MDA-MB-231 [13]) | IC50 [14] | IC50 (Stromelysin-1 [15]) | IC50 (Collagenase 3 [16]) |
| --- | --- | --- | --- | --- | --- | --- | --- | --- | --- | --- | --- | --- | --- | --- | --- | --- | --- |
| COC(=O)[C@@H](Cc1ccc(O)c(O)c1)OC(=O)/C=C/c1ccc(O)c2c1[C@H](C(=O)OC)[C@@H](c1ccc(O)c(O)c1)O2 [DIMETHYL LITHOSPERMATE] | 0.99 µM | Active | > 30% | > 30% | 8.23 µM | > 30% | Active | 0.67 µM | inactive | > 30% | > 30% | > 30% | inactive | Active | 11.6 µM | 8.15 µM | 18.5 µM |
| Oc1cc(O)cc(/C=C/c2ccc(O)cc2O)c1 [OXYRESVERATROL] | – | – | – | – | – | – | – | – | – | > 30% | – | – | – | – | 27.6 µM | – | – |
| O=c1c(O)c(-c2ccc(O)c(O)c2)oc2cc(O)cc(O)c12 [QUERCETIN] | 1.61 µM | – | > 30% | > 30% | – | > 30% | – | 10.2 µM | – | > 30% | > 30% | – | – | – | 6.68 µM | 5.57 µM | 8.46 µM |
| CNC(=O)C(CCc1ccccc1)NC(=O)C(CC(=O)NO)CC(C)C (configuration not stated) | – | – | – | – | 0.0041 µM | > 30% | – | 0.0082 µM | – | > 30% | > 30% | > 30% | – | – | 0.0036 µM | – | 0.0064 µM |
| O=C1CCC(O)(CCOC(=O)/C=C/c2ccc(O)c(O)c2)CC1 | 12.5 µM | – | – | > 30% | – | – | – | – | – | – | – | – | – | – | – | – | – |
| COC(=O)[C@@H](Cc1ccc(O)c(O)c1)OC(=O)/C=C/c1ccc(O)c(O)c1 [METHYL ROSMARINATE] | 0.61 µM | – | > 30% | > 30% | 14.7 µM | > 30% | – | 2.75 µM | – | > 30% | > 30% | > 30% | – | – | 3.58 µM | 28.3 µM | 29 µM |
| O=c1c2cc(O)c(O)cc2oc2cc(O)cc(O)c12 | – | – | – | – | 11.4 µM | – | – | – | – | – | – | > 30% | – | – | – | – | – |
| O=C1c2c(O)cc(O)cc2O[C@H](c2cc(O)c(O)c(O)c2)[C@@H]1O | 28.8 µM | – | > 30% | > 30% | – | > 30% | – | 1.74 µM | – | > 30% | > 30% | – | – | – | 11.9 µM | 20.3 µM | 9.33 µM |
| C[C@]12CCC[C@@](C)(C(=O)O)[C@@H]1CCC1=CC(=O)CC[C@@H]12 | – | – | – | – | – | – | – | – | – | > 30% | – | – | – | – | 33.3 µM | – | – |
| COC(=O)C1(O)CC(O)C(O)C(OC(=O)/C=C/c2ccc(O)c(O)c2)C1 (configuration not stated) | – | – | > 30% | – | – | – | – | – | – | > 30% | – | – | – | – | 64.2 µM | 58.8 µM | – |
| O=C1c2c(O)cc(O)cc2O[C@]2(c3ccc(O)cc3)Oc3cc(O)c4c(c3[C@@]12O)O[C@H](c1ccc(O)cc1)CC4 [DAPHNODORIN F] | 21.2 µM | – | > 30% | > 30% | – | > 30% | – | – | – | > 30% | – | – | – | – | 23.3 µM | 22.3 µM | 13.2 µM |
| COC(=O)C1(O)CC(OC(=O)/C=C/c2ccc(O)c(O)c2)C(O)C(OC(=O)/C=C/c2ccc(O)c(O)c2)C1 (configuration not stated) [MACRATHOIN F] | 11.6 µM | – | > 30% | > 30% | 16.3 µM | > 30% | – | 1.2 µM | – | > 30% | > 30% | > 30% | – | – | 3.88 µM | 10.4 µM | 7.62 µM |
| COc1cc(C(O)C(CO)Oc2ccc(/C=C\CO)cc2OC)ccc1O (configuration not stated) | 9.91 µM | – | – | > 30% | – | – | – | – | – | – | – | – | – | – | – | – | – |
| C[C@@H]1O[C@@H](O[C@@H]2[C@@H](O)[C@H](OCCc3ccc(O)c(O)c3)O[C@H](COC(=O)/C=C/c3ccc(O)c(O)c3)[C@H]2O)[C@H](O)[C@H](O)[C@H]1O [ISOACTEOSIDE] | 14.3 µM | – | > 30% | > 30% | – | > 30% | – | 8.22 µM | – | > 30% | > 30% | – | – | – | 8.96 µM | 91.4 µM | 11.1 µM |
| O=c1cc(-c2ccc(O)c(O)c2)oc2cc(O)cc(O)c12 [LUTEOLIN] | 5.62 µM | – | > 30% | > 30% | – | > 30% | – | 0.98 µM | – | > 30% | > 30% | – | – | – | 3.61 µM | 16.2 µM | 10 µM |
| COc1ccc(S(=O)(=O)N2CC(C)(C)CN(S(=O)(=O)c3ccc(OC)cc3)C2C(=O)NO)cc1 | 0.0018 µM | – | > 30% | > 30% | – | – | – | – | – | – | – | – | – | – | – | 0.0286 µM | – |
| CC(C)CC(=O)OC(C(=O)O)C(C)C (configuration not stated) | 14.3 µM | – | > 30% | > 30% | 10.6 µM | > 30% | – | – | – | > 30% | – | > 30% | – | – | 23.3 µM | 38.2 µM | 42.5 µM |
| O=C(c1c(O)cc(O)cc1O)C1c2c(cc(O)c3c2O[C@H](c2ccc(O)cc2)[C@@H](O)C3)OC1c1ccc(O)cc1 (some centres not stated) [DIHYDRODAPHNODORIN B] | 10.2 µM | – | > 30% | > 30% | – | > 30% | – | – | – | > 30% | – | – | – | – | 14.1 µM | 25.6 µM | 43.5 µM |
| CCCCOC(=O)[C@H]1c2c(/C=C/C(=O)O[C@H](Cc3ccc(O)c(O)c3)C(=O)O)ccc(O)c2O[C@@H]1c1ccc(O)c(O)c1 | 3.46 µM | – | > 30% | > 30% | 3.25 µM | > 30% | – | 1.79 µM | – | > 30% | > 30% | > 30% | – | – | 15.5 µM | 14.8 µM | 24.5 µM |
| O=C1c2c(O)cc(O)cc2O[C@H](c2ccc(O)c(O)c2)[C@H]1O | – | – | > 30% | > 30% | – | > 30% | – | – | – | > 30% | > 30% | – | – | – | – | – | – |
| COc1cc(C[C@@H](CO)[C@H](CO)Cc2ccc(O)c(OC)c2)ccc1O [(+)-SECOISOLARICIRESINOL] | – | – | – | – | 50.1 µM | – | – | – | – | – | – | > 30% | – | – | – | – | – |

— ChEMBL document CHEMBL2046344, “Natural products as a gold mine for selective matrix metalloproteinases inhibitors” (Bioorg Med Chem, 2012)
